Active and inactive are the calls of the source. The rule behind the calls is not given here.
Tests used:
[1] = molecular target: T1, Histone-arginine methyltransferase CARM1 (Homo sapiens, UniProt Q86X55); assay: Inhibition of PRMT4 (unknown origin)
T1 sequence (Q86X55 whole entry): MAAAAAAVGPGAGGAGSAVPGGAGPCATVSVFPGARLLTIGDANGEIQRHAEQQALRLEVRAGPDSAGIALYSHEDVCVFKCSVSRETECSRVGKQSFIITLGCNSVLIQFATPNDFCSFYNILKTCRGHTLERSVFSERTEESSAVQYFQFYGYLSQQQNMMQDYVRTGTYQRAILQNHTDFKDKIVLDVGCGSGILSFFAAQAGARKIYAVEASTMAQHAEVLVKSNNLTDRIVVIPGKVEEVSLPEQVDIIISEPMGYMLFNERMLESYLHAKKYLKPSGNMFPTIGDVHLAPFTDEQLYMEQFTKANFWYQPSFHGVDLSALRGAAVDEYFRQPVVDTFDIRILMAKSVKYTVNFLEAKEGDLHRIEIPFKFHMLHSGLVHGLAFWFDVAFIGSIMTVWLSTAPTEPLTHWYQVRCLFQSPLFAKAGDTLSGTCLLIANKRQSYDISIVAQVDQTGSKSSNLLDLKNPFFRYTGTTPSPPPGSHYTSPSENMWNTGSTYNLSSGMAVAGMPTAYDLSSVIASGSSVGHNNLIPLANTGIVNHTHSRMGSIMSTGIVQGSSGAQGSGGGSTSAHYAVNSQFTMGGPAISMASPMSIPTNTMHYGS

[2] = molecular target: T2, Histone-arginine methyltransferase CARM1 (Homo sapiens) (UniProt Q86X55); assay: Binding affinity to full length recombinant PRMT4 (unknown origin) assessed as in vitro residence time by surface plasmon resonance analysis
T2 sequence (whole entry): T1 sequence (Q86X55 whole entry)
Summary of the method: (§1)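 Full-length recombinant PRMT4 was amine-coupled to a CM5 chip at 50 μg/mL in 10 mM acetate pH 4.5, to 4.6 kRU, with an empty reference cell. The running buffer was PBS pH 7.4 with 0.05% Tween-20 and 2% DMSO. Compounds ran as 12 serial dilutions from 640 to 10 nM at 25 °C and 30 μL/min, with 90 s association and 90 s dissociation. Data were solvent-corrected and double-referenced, and KD was taken as koff/kon.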

[3] = molecular target: T2, Histone-arginine methyltransferase CARM1 (Homo sapiens); assay: Binding affinity to full length recombinant PRMT4 (unknown origin) assessed as binding constant (Koff) by surface plasmon resonance analysis; summary of the method: as §1
[4] = molecular target: T2, Histone-arginine methyltransferase CARM1 (Homo sapiens); assay: Binding affinity to full length recombinant PRMT4 (unknown origin) assessed as binding constant (Kon) by surface plasmon resonance analysis; summary of the method: as §1
[5] = Cytotoxicity against human HEK293T cells assessed as cell viability at 10 to 100 uM measured after 72 hrs by MTT assay; format: toxicity, cell-based, HEK-293T; details: dose 10-100 µM, read-out: Activity
Summary of the method: (§2)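 HEK293T cells grown in DMEM with 10% FBS, penicillin/streptomycin and 2 mM glutamine at 37 °C, 5% CO2; seeded at 5 × 10^4 cells/mL, exposed 24 or 72 h to 10, 50 or 100 μM in 0.2% DMSO; MTT formazan dissolved in DMSO, read at 550 nm minus 620 nm; quadruplicate; percent of 0.2% DMSO control.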

HEK-293T = assay: Cytotoxicity against human HEK293T cells assessed as cell viability at 10 to 100 uM incubated for 24 to 72 hrs by MTT assay; format: toxicity, cell-based; details: dose lower 10 µM, time lower 24 hrs, dose upper 100 µM, time upper 72 hrs; summary of the method: as §2
[6] = Apparent permeability of the compound in phosphate buffer at pH 7.4 measured after 24 hrs by PAMPA assay; format: ADME; details: pH 7.4, 24 h
[7] = Toxicity in human HEK293T cells assessed as cell death at >10 uM measured after 24 hrs; details: hek-293t
MCF7 [8] = assay: Antiproliferative activity against human MCF7 cells assessed as reduction in cell viability at 10 uM incubated up to 8 days by cell titer-glo assay; format: functional, cell-based; details: time <= 8.0 day
Summary of the method: (§3)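 MCF7 seeded at 1000 cells/well in 96-well plates; proliferation read at days 0, 2, 4, 6 and 8 with medium changed at day 4; viability measured by CellTiter-Glo luminescence.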

MCF7 [9] = assay: Antiproliferative activity against human MCF7 cells assessed as reduction in cell viability at 50 uM incubated up to 8 days by cell titer-glo assay; format: functional, cell-based; details: time <= 8.0 day; summary of the method: as §3
Homo sapiens = species on record: Homo sapiens; assay: Selectivity index, ratio of IC50 for inhibition of human full length recombinant GST-tagged PRMT6 (2 to 375 residues) using GST-GAR as substrate to IC50 for inhibition of human full length recombinant GST-tagged PRMT4 (2 to 608 residues) using histone H3 as substrate
Summary of the method: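 Radioisotope filter-binding assay: PRMT6 used 5 μM GST-GAR and PRMT4 used 5 μM histone H3, in pH 8.5 Tris buffer with 1% DMSO. Compound was preincubated 20 min at room temperature, then 1 μM 3H-SAM was added for 60 min at 30 °C, with scintillation read-out. […] Index = IC50(PRMT6)/IC50(PRMT4), rounded to integer.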

Structure (SMILES)	K [4]	viability at 72 h, up to 100 µM [5] [%]	Activity (HEK-293T)	permeability [6]	further results
COc1ccc(CCNC(=O)[C@@H](N)CC[C@H](CNCc2ccccc2)C[C@H]2O[C@@H](n3cnc4c(N)ncnc43)[C@H](O)[C@@H]2O)cc1					IC50 [1]: 1900 nM
C[S+](CCC(N)C(=O)O)C[C@H]1O[C@@H](n2cnc3c(N)ncnc32)[C@H](O)[C@@H]1O (single isomer, unassigned)	2.9 10^5/Ms				TIME [2]: 0.0926 h; K [3]: 0.003 s⁻¹
COC(=O)c1cc(O)c2cc(NC(=O)NCCCCNC(=N)NCC[C@H]3O[C@@H](n4cnc5c(N)ncnc54)[C@H](O)[C@@H]3O)ccc2c1	2.7 10^6/Ms	80	Non-Toxic	Impermeable	
CNCCN1CCC(c2cc(CN(C)C(=O)c3cccc(Oc4ccccc4)c3)ccn2)CC1					Activity [7]: Toxic; Activity (MCF7 [8]): Active
COC(=O)c1cc(O)c2cc(NC(=O)NCCCCCCCNC(=N)NC[C@H]3O[C@@H](n4cnc5c(N)ncnc54)[C@H](O)[C@@H]3O)ccc2c1	2.58 10^4/Ms				
COC(=O)c1cc(O)c2cc(NC(=O)NCCCCNC(=N)NC/C=C/[C@H]3O[C@@H](n4cnc5c(N)ncnc54)[C@H](O)[C@@H]3O)ccc2c1		80	Non-Toxic	Impermeable	Activity (MCF7 [9]): Active
COC(=O)c1cc(O)c2cc(NC(=O)NCCCCNC(=N)NCCC[C@H]3O[C@@H](n4cnc5c(N)ncnc54)[C@H](O)[C@@H]3O)ccc2c1	0.25 10^6/Ms	80	Non-Toxic	Impermeable	
COC(=O)c1cc(O)c2cc(NC(=O)NCCCCCNC(=N)NC[C@H]3O[C@@H](n4cnc5c(N)ncnc54)[C@H](O)[C@@H]3O)ccc2c1	3.49 10^4/Ms				Selectivity Index (Homo sapiens): > 238

Reference: ChEMBL document CHEMBL5137016, “Turning Nonselective Inhibitors of Type I Protein Arginine Methyltransferases into Potent and Selective Inhibitors of Protein Arginine Methyltransferase 4 through a Deconstruction-Reconstruction and Fragment-Growing Approach” (J Med Chem, 2022)
